These results are taken from ChEMBL document CHEMBL4622983, “Structure-Activity Relationship Studies of α-Ketoamides as Inhibitors of the Phospholipase A and Acyltransferase Enzyme Family” (J Med Chem, 2020).

The target of experiment [1] is T1, Phospholipase A and acyltransferase 3 (Homo sapiens, UniProt P53816).
T1 sequence (P53816 whole entry): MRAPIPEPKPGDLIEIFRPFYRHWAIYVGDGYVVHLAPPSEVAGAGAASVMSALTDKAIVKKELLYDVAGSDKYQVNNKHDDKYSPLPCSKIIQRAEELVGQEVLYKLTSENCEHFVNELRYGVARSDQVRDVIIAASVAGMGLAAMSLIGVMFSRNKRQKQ
As to the kind of experiment: Inhibition of full-length C-terminal FLAG-tagged human PLAAT3 expressed in HEK293T cell lysate preincubated for 30 mins followed by MB064 addition and measured after 20 mins by SDS-PAGE based ABPP analysis. The class given is cell-free, HEK-293T. The gist of the method: (§1)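 Dose–response competitive ABPP on cytosol only, from HEK293T overexpressing FLAG-tagged PLAAT. Inhibitor 30 min rt, then MB064 20 min rt. PLAAT2 0.25 μg/μL with 250 nM probe; PLAAT3 0.5 μg/μL with 250 nM; PLAAT4 and PLAAT5 1 μg/μL with 500 nM. Fluorescence normalized to Coomassie. IC50 from curves, reported as pIC50 ± SEM, n = 3.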

The species entered for experiment [2] is Homo sapiens. Nature of the experiment: Selectivity index, difference between pIC50 for full-length C-terminal FLAG-tagged human PLAAT5 expressed in HEK293T cell lysate to pIC50 for full-length C-terminal FLAG-tagged human PLAAT3 expressed in HEK293T cell lysate. A digest of the protocol: (§2)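 Cytosol of HEK293T cells transiently transfected (PEI) with C-terminal FLAG-tagged human PLAAT, harvested at 48 or 72 h. Dose-response: pretreated with inhibitor or DMSO for 30 min at rt, then labelled with MB064 for 20 min at rt. Protein and MB064: PLAAT2 0.25 μg/μL, 250 nM; PLAAT3 0.5 μg/μL, 250 nM; PLAAT4 1 μg/μL, 500 nM; PLAAT5 1 μg/μL, 500 nM. Read by SDS-PAGE in-gel fluorescence normalized to Coomassie. Triplicate pIC50s; index is the pIC50 difference.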

In experiment [3] the target is T2, Phospholipase A and acyltransferase 2 (Homo sapiens, UniProt Q9NWW9).
T2 sequence (Q9NWW9 whole entry): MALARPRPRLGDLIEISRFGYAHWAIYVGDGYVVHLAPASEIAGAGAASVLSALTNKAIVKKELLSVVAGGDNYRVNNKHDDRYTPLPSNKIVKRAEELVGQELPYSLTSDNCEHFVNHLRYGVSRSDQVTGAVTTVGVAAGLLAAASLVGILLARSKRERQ
As to the kind of experiment: Inhibition of full-length C-terminal FLAG-tagged human PLAAT2 expressed in HEK293T cell lysate preincubated for 30 mins followed by MB064 addition and measured after 20 mins by SDS-PAGE based ABPP analysis. The class given is cell-free, HEK-293T. The gist of the method: as §1

The species entered for experiment [4] is Homo sapiens. As to the kind of experiment: Selectivity index, difference between pIC50 for full-length C-terminal FLAG-tagged human PLAAT5 expressed in HEK293T cell lysate to pIC50 for full-length C-terminal FLAG-tagged human PLAAT4 expressed in HEK293T cell lysate. The gist of the method:
as §2

Experiment [5] is filed under the species Homo sapiens. As to the kind of experiment: Selectivity index, difference between pIC50 for full-length C-terminal FLAG-tagged human PLAAT5 expressed in HEK293T cell lysate to pIC50 for full-length C-terminal FLAG-tagged human PLAAT2 expressed in HEK293T cell lysate. The gist of the method: as §2
In experiment [6] the target is T3, Phospholipase A and acyltransferase 5 (Homo sapiens, UniProt Q96KN8).
T3 sequence (Q96KN8 whole entry): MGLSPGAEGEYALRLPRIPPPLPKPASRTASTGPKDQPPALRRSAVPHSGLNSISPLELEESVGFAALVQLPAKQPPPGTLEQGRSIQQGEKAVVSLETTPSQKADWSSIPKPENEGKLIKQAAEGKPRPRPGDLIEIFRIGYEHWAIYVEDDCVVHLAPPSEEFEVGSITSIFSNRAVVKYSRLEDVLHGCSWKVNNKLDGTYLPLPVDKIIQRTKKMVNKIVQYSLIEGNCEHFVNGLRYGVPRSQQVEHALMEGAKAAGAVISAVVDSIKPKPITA
Nature of the experiment: Inhibition of full-length C-terminal FLAG-tagged human PLAAT5 expressed in HEK293T cell lysate preincubated for 30 mins followed by MB064 addition and measured after 20 mins by SDS-PAGE based ABPP analysis. The class given is cell-free, HEK-293T. A digest of the protocol: as §1

The target in experiment [7] is T4, Phospholipase A and acyltransferase 4 (Homo sapiens, UniProt Q9UL19).
T4 sequence (Q9UL19 whole entry): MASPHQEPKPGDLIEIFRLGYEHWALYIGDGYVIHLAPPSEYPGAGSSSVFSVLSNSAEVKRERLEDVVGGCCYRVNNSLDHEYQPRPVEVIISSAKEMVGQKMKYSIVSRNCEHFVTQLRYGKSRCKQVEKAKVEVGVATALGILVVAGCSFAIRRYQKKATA
As to the kind of experiment: Inhibition of full-length C-terminal FLAG-tagged human PLAAT4 expressed in HEK293T cell lysate preincubated for 30 mins followed by MB064 addition and measured after 20 mins by SDS-PAGE based ABPP analysis. It is filed as cell-free, HEK-293T. A digest of the protocol:
as §1

Experiment [8] deals with Phospholipase A and acyltransferase 4 (Homo sapiens) (UniProt Q9UL19). As to the kind of experiment: Inhibition of full-length C-terminal FLAG-tagged human PLAAT4 expressed in HEK293T cell lysate at 10 uM preincubated for 30 mins followed by MB064 addition and measured after 20 mins by SDS-PAGE based ABPP analysis. The class given is cell-free. The settings on record: HEK-293T. A digest of the protocol:
(§3)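 Cytosol from HEK293T cells transiently transfected (PEI) with C-terminal FLAG-tagged human PLAAT, harvested 48–72 h. Inhibitor 10 μM, 30 min rt, then MB064 probe 20 min rt. Protein/MB064: PLAAT2 0.25 μg/μL, 250 nM; PLAAT3 0.5 μg/μL, 250 nM; PLAAT4 1 μg/μL, 500 nM; PLAAT5 1 μg/μL, 500 nM. Read-out: in-gel fluorescence after SDS-PAGE, normalized to Coomassie. Triplicate.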

Experiment [9] deals with T5, Phospholipase A and acyltransferase 2 (Homo sapiens) (UniProt Q9NWW9).
T5 sequence (whole entry): T2 sequence (Q9NWW9 whole entry)
As to the kind of experiment: Inhibition of full-length C-terminal FLAG-tagged human PLAAT2 expressed in HEK293T cell lysate at 10 uM preincubated for 30 mins followed by MB064 addition and measured after 20 mins by SDS-PAGE based ABPP analysis. It is filed as cell-free. The settings on record: HEK-293T. A digest of the protocol: as §3

Experiment [10] addresses T6, Phospholipase A and acyltransferase 5 (Homo sapiens) (UniProt Q96KN8).
T6 sequence (whole entry): T3 sequence (Q96KN8 whole entry)
Nature of the experiment: Inhibition of full-length C-terminal FLAG-tagged human PLAAT5 expressed in HEK293T cell lysate at 10 uM preincubated for 30 mins followed by MB064 addition and measured after 20 mins by SDS-PAGE based ABPP analysis. It is filed as cell-free. As to conditions: HEK-293T. A digest of the protocol:
as §3

Experiment [11] addresses Phospholipase A and acyltransferase 3 (Homo sapiens) (UniProt P53816). As to the kind of experiment: Inhibition of full-length C-terminal FLAG-tagged human PLAAT3 expressed in HEK293T cell lysate at 10 uM preincubated for 30 mins followed by MB064 addition and measured after 20 mins by SDS-PAGE based ABPP analysis. It is filed as cell-free. The settings on record: HEK-293T. A digest of the protocol:
as §3

The source made the active and inactive calls. The calls are words filed in the database; no cut-off is given here.

By IC50 is commonly meant the midpoint of a concentration-inhibition curve. Low readings indicate greater potency in that assay, high ones weaker potency in that assay. Take `O=C(CCc1ccc(Oc2ccccc2)cc1)C(=O)NCCc1ccccc1`: the IC50 in [1] is 3.98 µM; in experiment [3], 3.98 µM; in experiment [6], 0.126 µM; in experiment [7], 1.26 µM. Further, the Selectivity Index in the experiment filed under Homo sapiens [2], in the experiment filed under Homo sapiens [4] and in the experiment listed under Homo sapiens [5] was 10 to 30 in each case.

Regarding `O=C(NCCc1ccccc1)C(O)CCc1ccc(Cl)cc1` (configuration not stated), the IC50 in experiment [1], in experiment [3], in [6] and in [7] was over 10 µM each time. Moreover, the inhibition entry in experiment [8], in experiment [9], in experiment [10] and in [11] was “inactive” throughout.

`O=C(CCc1ccc(C(F)(F)F)cc1)C(=O)NCCc1ccccc1`: the IC50 was 7.94 µM in experiment [1], 2 µM in [3], 0.316 µM in [6] and 2.51 µM in experiment [7].

For `O=C(/C=C/c1cccc(-c2ccccc2)c1)C(=O)NCCc1ccccc1`, the 50% inhibitory concentration (IC50) in [1] was 3.16 µM; in experiment [3], 2.51 µM; in experiment [6], 1 µM; in experiment [7] it was 2.51 µM.

For `O=C(CCc1ccccc1)C(=O)NCCc1ccccc1`, the IC50 in experiment [1] was over 10 µM; in experiment [3], over 10 µM; in experiment [6], 1 µM; in experiment [7] it was 3.16 µM.

In the case of `O=C(NCc1ccccc1)C(F)(F)C(O)CCc1ccccc1` (configuration not stated), the IC50 in experiment [1], in experiment [3], in experiment [6] and in experiment [7] was over 10 µM each time.

Consider `O=C(CCCc1ccccc1)C(=O)NCCc1ccc(Oc2ccnc(Cl)n2)cc1`, for which the IC50 is 0.251 µM in experiment [1], 0.631 µM in [3], 0.0794 µM in [6] and 0.2 µM in [7].

For the molecule `CN(CCc1ccccc1)C(=O)C(=O)CCc1ccc(Cl)cc1`, the IC50 in [1], in [3], in experiment [6] and in experiment [7] was over 10 µM throughout.

With `O=C(CCc1ccc(Cl)cc1)C(=O)N1CCCC1`, the IC50 in experiment [1], in experiment [3], in experiment [6] and in experiment [7] was over 10 µM each time.

Turning to `O=C(CCc1ccccc1)CC(=O)NCc1ccccc1`, the IC50 in [1], in experiment [3], in [6] and in experiment [7] was over 10 µM in each case.

As to `O=C(CCc1ccc(Cl)cc1)C(=O)N1CCC[C@H]1Cc1ccccc1`, the IC50 in experiment [1], in [3], in experiment [6] and in [7] was over 10 µM each time.

Turning to `O=C(CCc1ccc(Cl)cc1)C(=O)N1CCOCC1`, the IC50 in experiment [1], in experiment [3], in experiment [6] and in experiment [7] was over 10 µM throughout.

Consider `O=C(CCCCc1ccccc1)C(=O)NCCc1ccccc1`, for which the IC50 in experiment [1] is 1 µM; in experiment [3], 3.16 µM; in [6], 0.158 µM; in experiment [7] it was 1.58 µM.

For `CN1CCN(C(=O)C(=O)CCc2ccc(Cl)cc2)CC1`, the IC50 in experiment [1], in experiment [3], in [6] and in experiment [7] was over 10 µM each time.

As to `O=C(CCc1ccc(F)cc1)C(=O)NCCc1ccccc1`, the IC50 was 5.01 µM in [1], 7.94 µM in experiment [3], 1.58 µM in experiment [6] and 10 µM in [7].
